Results: publication PMC9157583 (Alzheimer's & Dementia : Translational Research & Clinical …, 2022)
Several values for one entry are separate records, joined by “and”; a condition that tells them apart may be missing. Equal entries are not always repeated. Where two headings read alike, the source gives them in different places.

Legend:
Src = Src (Homo sapiens, UniProt P12931); assay: Phospho‐Src; type: in vivo; settings: bosutinib 100 mg compared to placebo, 12 weeks
Method in brief: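 Phospho-Src was assayed with a PathScan sandwich ELISA. CSF or plasma was added to wells coated with rabbit polyclonal antibody that captures Src phosphorylated at Tyr416. Samples came from DLB participants at baseline and after 12 weeks of oral test compound 100 mg daily or placebo. Within-group changes used a one-tailed paired Wilcoxon test; between-group changes used a one-tailed Welch-corrected unpaired t-test.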

[1] = Pharmacokinetics: bosutinib concentration in plasma of DLB participants; type: in vivo, human; settings: for Tmax / AUC / Cmax: human; for AUC: AUC0‐4, plasma
alpha‐synuclein oligomer = assay: Oligomeric alpha‐synuclein ELISA in CSF and plasma; type: in vivo, human; settings: CSF or plasma, bosutinib vs placebo
Method in brief: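 Oligomeric alpha-synuclein in CSF and plasma was quantified with a commercial quantitative ELISA kit per the manufacturer's protocol. Samples were drawn at baseline and week 12 from DLB participants on oral test compound 100 mg daily or matching placebo, 1–4 h after dosing and ~2 h after the last levodopa dose.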

[2] = open label study, 12 months; cited from earlier work
[3] = cited from earlier work
[4] = for AUC / Cmax / Tmax: human, in vivo, po; for AUC: AUC0‐4, CSF
[5] = test system: individuals with dementia with Lewy bodies; type: in vivo, human; settings: bosutinib 100 mg once daily, 12 weeks
Abl/SRC = settings: cited from earlier work
[6] = test system: dopamine metabolites DOPAC and HVA; assay: Quantification of dopamine metabolites DOPAC and HVA; type: in vivo, human; settings: bosutinib 100 mg compared to placebo, 12 weeks
Method in brief: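 CSF DOPAC and HVA were derivatized with benzoyl chloride and quantified by UHPLC-MS/MS. CSF was obtained by lumbar puncture at baseline and week 12, 1–4 h after oral test compound 100 mg daily or placebo and ~2 h after the last levodopa dose. Values were given as mean ± SD, with one-sided tests at 5% type I error and 90% CI.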

[7] = test system: individuals with dementia with Lewy bodies; assay: Exploratory clinical assessments; type: in vivo, human; settings: change 12 week‐ baseline, bosutinib 100 mg vs. placebo; interval in brackets
alpha‐synuclein = assay: Total alpha‐synuclein ELISA in CSF and plasma; type: in vivo, human; settings: bosutinib 100 mg compared to placebo, 12 weeks
Method in brief: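 Total alpha-synuclein in CSF and plasma was measured by solid-phase sandwich ELISA per the kit protocol, and the CSF/plasma ratio was calculated from the two levels. Samples were taken at baseline and week 12 from DLB participants given oral test compound 100 mg daily or placebo. Changes were compared within groups by one-tailed paired Wilcoxon test and between groups by one-tailed Welch t-test.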

[8] = test system: Aβ40, Aβ42, total tau, p‐tau 181; assay: Aβ40, Aβ42, total tau, and p‐tau 181 ELISA in CSF and plasma; type: in vivo, human; settings: CSF or plasma, bosutinib vs placebo
Method in brief: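 Plasma (10 mL blood) and lumbar-puncture CSF (~15 mL) were taken at baseline and at week 12 from DLB participants randomized 1:1 to oral test compound 100 mg daily or placebo. Sampling was 1–4 h post-dose, ~2 h after the last levodopa dose. Aβ40, Aβ42, total tau and p-tau181 were measured by Milliplex ELISA, with CSF and plasma run in parallel using the same reagents.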

[9] = 100 mg, 12 weeks vs single dose
[10] = plasma, single oral dose 500 mg, normal individuals, n = 6
[11] = CSF, 100 mg, 12 weeks vs single dose
[12] = 100 mg, CSF, multiple oral doses 100 mg once daily, 12 weeks
[13] = 100 mg, CSF, single oral dose 100 mg
[14] = 200 mg, CSF, single oral dose 200 mg

Sequence of Src (P12931 whole entry): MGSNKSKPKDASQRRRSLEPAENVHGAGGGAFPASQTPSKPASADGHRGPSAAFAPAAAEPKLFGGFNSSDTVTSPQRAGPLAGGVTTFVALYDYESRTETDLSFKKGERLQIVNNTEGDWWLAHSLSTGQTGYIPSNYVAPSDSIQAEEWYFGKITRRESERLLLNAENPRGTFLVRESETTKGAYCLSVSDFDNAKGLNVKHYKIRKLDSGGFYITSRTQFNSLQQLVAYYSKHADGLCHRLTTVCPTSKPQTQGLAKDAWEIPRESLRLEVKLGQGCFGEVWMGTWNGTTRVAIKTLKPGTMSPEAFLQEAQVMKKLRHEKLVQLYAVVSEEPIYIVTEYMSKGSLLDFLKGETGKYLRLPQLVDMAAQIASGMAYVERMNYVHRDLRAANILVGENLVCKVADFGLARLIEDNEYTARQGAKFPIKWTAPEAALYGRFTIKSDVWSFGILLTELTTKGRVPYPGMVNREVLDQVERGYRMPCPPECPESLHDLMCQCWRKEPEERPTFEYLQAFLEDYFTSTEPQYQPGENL

## COc1cc(Nc2c(C#N)cnc3cc(OCCCN4CCN(C)CC4)c(OC)cc23)c(Cl)cc1Cl [Bosutinib, Bosutinib monohydrate]
Src; CSF, Figure 2D
  CSF p‐Src: could not demonstrate differences
Src; plasma, Figure 2C
  Plasma active Src phosphorylated at Tyr416: significantly reduced
[1]; [9]
  Increase of plasma exposure (AUC0‐4), multiple doses compared to a single dose: ~3 fold
  Increase of plasma level (Cmax), multiple doses compared to a single dose: more than 2 fold
[1]; oral, Tmax in the current study, between 0 and 4 hours, current study
  Tmax: 3 to 4 h
[1]; po, 100 mg, multiple oral doses 100 mg once daily, 12 weeks
  AUC: 73.1 ng·h/mL and 0.138 µM·h
[1]; po, 100 mg, single oral dose 100 mg
  AUC: 25 ng·h/mL and 0.0479 µM·h
[1]; po, 100 mg, multiple oral doses 100 mg once daily, 12 weeks, n = 13
  Cmax: 29.9 ng/mL and 56.4 nM
[1]; po, 100 mg, single oral dose 100 mg, n = 9
  Cmax: 13.5 ng/mL and 25.5 nM
[1]; po, 100 mg, Tmax, multiple oral doses 100 mg once daily, 12 weeks
  Tmax: 4 h
[1]; po, 100 mg, Tmax, single oral dose 100 mg, sampling 0 to 4 hours
  Tmax: 3 h
[1]; po, 200 mg, single oral dose 200 mg
  AUC: 36.9 ng·h/mL and 0.0696 µM·h
[1]; po, 200 mg, single oral dose 200 mg, n = 9
  Cmax: 19.6 ng/mL and 37 nM
alpha‐synuclein oligomer
  Oligomeric alpha‐synuclein: no differences
[2]
  Repeatable Battery for the Assessment of Neuropsychological Status (RBANS): less decline
[3]; between 0 and 24 hours
  Tmax in previous studies: around 6 hours
[3]; [10]
  AUC0‐24: 2190 ± 661 ng/h/mL
  Tmax: 3.50 (2.00–6.00) hrs
[4]; [11]
  Increase of CSF exposure (AUC0‐4), multiple doses compared to a single dose: 10 fold
  Increase of CSF level (Cmax), multiple doses compared to a single dose: 9 fold
[4]; 100 mg, multiple oral doses 100 mg once daily, 12 weeks
  AUC: 1.15 ng·h/mL and 0.00216 µM·h
[4]; 100 mg, single oral dose 100 mg
  AUC: 0.14 ng·h/mL and 0.00026 µM·h
[4]; [12]
  Cmax: 0.94 ± 0.32 nM
  Tmax: 3 h
[4]; 100 mg, CSF, multiple oral doses 100 mg once daily, 12 weeks, n = 13
  Cmax: 0.5 ± 0.17 ng/mL
[4]; [13]
  Cmax: 0.11 ± 0.08 nM
  Tmax: 2 h
[4]; 100 mg, CSF, single oral dose 100 mg, n = 9
  Cmax: 0.06 ± 0.04 ng/mL
[4]; 200 mg, single oral dose 200 mg
  AUC: 0.24 ng·h/mL and 0.00044 µM·h
[4]; [14]
  Cmax: 0.25 ± 0.09 nM
  Tmax: 4 h
[4]; 200 mg, CSF, single oral dose 200 mg, n = 9
  Cmax: 0.13 ± 0.06 ng/mL
[5]
  Prolongation of QTc intervals: no prolongation of QTc intervals
  Serious adverse events (SAEs): no serious adverse events
[5]; DLB, N = 13, number (%)
  Total dropped out: 0 (0%)
[5]; N = 13
  Adverse event: Dizziness, number of events (%): 1 (7.7%)
  Adverse event: Falls, number of events (%): 3 (23.1%)
  Adverse event: Flu, number of events (%): 0 (0%)
  Adverse event: Impaction, number of events (%): 0 (0%)
  Adverse event: Liver transaminases, number of events (%): 1 (7.7%)
  Adverse event: Pain, number of events (%): 3 (23.1%)
  Adverse event: Post‐lumbar puncture headache, number of events (%): 1 (7.7%)
  Adverse event: Upper respiratory infection, number of events (%): 0 (0%)
  Adverse event: Urinary incontinence, number of events (%): 1 (7.7%)
  Adverse event: Urinary tract infection, number of events (%): 1 (7.7%)
[5]; N = 13, 9 in placebo, P = 0.68
  Total number of adverse events (AEs): 11
Abl/SRC
  IC50: 1.2 nM
[6]; CSF, Figure 2E
  CSF DOPAC level: no statistically significant difference
[6]; CSF, Figure 2F
  CSF HVA level: no statistically significant difference
[6]; plasma, Figure 2G
  Plasma DOPAC level: significantly reduced
[6]; plasma, Figure 2H
  Plasma HVA level: significantly reduced
[7]
  Alzheimer's Disease Assessment Scale–Cognitive subscale (ADAS‐Cog): −0.66 (−4.67, 3.33)
  Clinician Assessment of Fluctuation (CAF): 1 (−2,3)
  Irritability and Apathy Scale (IAS)‐_Participant_APATHY: 0 (−3, 4)
  Irritability and Apathy Scale (IAS)‐_Participant_IRRITABILITY: 0 (−2, 3)
  Irritability and Apathy Scale (IAS)‐_Partner_APATHY: −1 (−4, 2)
  Irritability and Apathy Scale (IAS)‐_Partner_IRRITABILITY: 1 (−1, 4)
  Montreal Cognitive Assessment (MoCA): 0 (−1, 2)
  Neuropsychiatric Inventory (NPI) frequency x severity: 0 (−8, 9)
  Neuropsychiatric Inventory (NPI)_Caregiver Distress: 2 (−1, 6)
  Problem Behaviours Assessment (PBA): 1 (−14, 10)
  Timed Up and Go: 0 (−3, 2)
  Unified Parkinson's Disease Rating Scale (Activities of Daily Living)‐Part II: −1 (−3, 2)
  Unified Parkinson's Disease Rating Scale (Motor)‐Part III: 0 (−4, 4)
  Unified Parkinson's Disease Rating Scale (SUM Part II+III): −1 (−6, 5)
  Unified Parkinson's Disease Rating Scale (UPDRS‐Cognition)‐Part I: 0 (−2, 1)
  Unified Parkinson's Disease Rating Scale (total Part I+III): −2 (−7, 6)
alpha‐synuclein; CSF, Figure 2I
  CSF alpha‐synuclein level: significantly reduced
alpha‐synuclein; Figure 2K
  CSF:plasma of alpha‐synuclein: reduced
[8]
  Aβ40: no differences
  Aβ42: no differences
  Total tau: no differences
  p‐tau181: no differences
